Test results as given in ChEMBL document CHEMBL5303300, “EUbOPEN Chemogenomics Library - Multiplex” (2023).
Several values for one entry are separate records, joined by “and”; a condition that tells them apart may be missing. Identical values can stand only once.

System: Fibroblast
Experiment: Multiplex assay against human fibroblast
Format: toxicity, cell-based
Conditions: number of replicates 2
Outline: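 On a CQ1 microscope at 37°C and 5% CO2, live cells were imaged after compound addition. They had been stained at seeding with Hoechst33342, BioTracker Green Microtubule Cytoskeleton Dye, MitoTracker Red and Annexin V Alexa Fluor 680. CellPathfinder machine-learning gating assigned cells to Hoechst high-intensity objects or normal cells, normal cells to healthy, pyknosed or fragmented nuclei, and pyknosed cells to mitotic or apoptotic. Tubulin, mitochondrial-mass and membrane-permeability phenotypes are per cents of healthy-nucleus cells.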

[1] = 12 h, 1 µM, compound concentration 1 uM
[2] = 12 h, 10 µM, compound concentration 10 uM
[3] = 24 h, 1 µM, compound concentration 1 uM
[4] = 24 h, 10 µM, compound concentration 10 uM
[5] = 48 h, 1 µM, compound concentration 1 uM
[6] = 48 h, 10 µM, compound concentration 10 uM

O=C(NCc1ccc(F)cc1)N1CCN2C(=O)OC(c3ccccc3)(c3ccccc3)C2C1 (stereo not given)
Population Apoptotic (%) [1]: 41% and 22% | Population Fragmented Nuclei (%) [1]: 12% and 10% | Population Healthy Nuclei (%) [1]: 71% and 75% | Population Hoechst High Intensity Objects (%) [1]: 0% | Population Membrane Permeable-Phenotype (%) [1]: 10% and 5% | Population Mitochondria Different-Phenotype (%) [1]: 2% and 1% | Population Mitotic Cells (%) [1]: 58% and 77% | Population Normal (%) [1]: 99% | Population Pyknosed Nuclei (%) [1]: 15% and 14% | Population Tubulin-Different-Phenotype (%) [1]: 20% and 13% | Total Cell Count [1]: 252 | Population Apoptotic (%) [2]: 58% and 35% | Population Fragmented Nuclei (%) [2]: 14% and 9% | Population Healthy Nuclei (%) [2]: 69% and 77% | Population Hoechst High Intensity Objects (%) [2]: 0% | Population Membrane Permeable-Phenotype (%) [2]: 9% and 14% | Population Mitochondria Different-Phenotype (%) [2]: 3% | Population Mitotic Cells (%) [2]: 41% and 65% | Population Normal (%) [2]: 100% and 99% | Population Pyknosed Nuclei (%) [2]: 15% and 12% | Population Tubulin-Different-Phenotype (%) [2]: 69% and 59% | Total Cell Count [2]: 153 and 155 | Population Apoptotic (%) [3]: 59% and 46% | Population Fragmented Nuclei (%) [3]: 13% and 15% | Population Healthy Nuclei (%) [3]: 72% and 73% | Population Hoechst High Intensity Objects (%) [3]: 0% | Population Membrane Permeable-Phenotype (%) [3]: 6% and 3% | Population Mitochondria Different-Phenotype (%) [3]: 1% and 0% | Population Mitotic Cells (%) [3]: 40% and 53% | Population Normal (%) [3]: 100% | Population Pyknosed Nuclei (%) [3]: 14% and 10% | Population Tubulin-Different-Phenotype (%) [3]: 19% and 12% | Total Cell Count [3]: 253 and 276 | Population Apoptotic (%) [4]: 65% and 50% | Population Fragmented Nuclei (%) [4]: 12% | Population Healthy Nuclei (%) [4]: 68% and 75% | Population Hoechst High Intensity Objects (%) [4]: 0% and 1% | Population Membrane Permeable-Phenotype (%) [4]: 7% and 2% | Population Mitochondria Different-Phenotype (%) [4]: 9% and 7% | Population Mitotic Cells (%) [4]: 34% and 50% | Population Normal (%) [4]: 99% and 98% | Population Pyknosed Nuclei (%) [4]: 19% and 12% | Population Tubulin-Different-Phenotype (%) [4]: 61% and 48% | Total Cell Count [4]: 153 and 151 | Population Apoptotic (%) [5]: 62% and 69% | Population Fragmented Nuclei (%) [5]: 15% and 10% | Population Healthy Nuclei (%) [5]: 74% and 79% | Population Hoechst High Intensity Objects (%) [5]: 0% | Population Membrane Permeable-Phenotype (%) [5]: 7% and 3% | Population Mitochondria Different-Phenotype (%) [5]: 0% | Population Mitotic Cells (%) [5]: 37% and 30% | Population Normal (%) [5]: 100% | Population Pyknosed Nuclei (%) [5]: 10% and 9% | Population Tubulin-Different-Phenotype (%) [5]: 11% and 5% | Total Cell Count [5]: 259 and 265 | Population Apoptotic (%) [6]: 45% and 83% | Population Fragmented Nuclei (%) [6]: 15% and 12% | Population Healthy Nuclei (%) [6]: 69% and 75% | Population Hoechst High Intensity Objects (%) [6]: 0% and 1% | Population Membrane Permeable-Phenotype (%) [6]: 5% | Population Mitochondria Different-Phenotype (%) [6]: 2% | Population Normal (%) [6]: 100% and 98% | Population Pyknosed Nuclei (%) [6]: 15% and 12% | Population Tubulin-Different-Phenotype (%) [6]: 53% and 43% | Total Cell Count [6]: 156 and 150

CN[C@@H]1C[C@H]2O[C@@](C)([C@@H]1OC)n1c3ccccc3c3c4c(c5c6ccccc6n2c5c31)C(=O)NC4 [STAUROSPORINE]
Population Apoptotic (%) [2]: 76% and 73% and 72% and 71% | Population Fragmented Nuclei (%) [2]: 16% and 10% and 13% | Population Healthy Nuclei (%) [2]: 10% and 6% and 14% and 9% | Population Hoechst High Intensity Objects (%) [2]: 0% and 1% | Population Membrane Permeable-Phenotype (%) [2]: 20% and 15% and 7% | Population Mitochondria Different-Phenotype (%) [2]: 0% and 2% | Population Mitotic Cells (%) [2]: 23% and 26% and 27% and 28% | Population Normal (%) [2]: 99% and 100% and 98% | Population Pyknosed Nuclei (%) [2]: 72% and 82% and 74% | Population Tubulin-Different-Phenotype (%) [2]: 14% and 10% and 4% | Population Apoptotic (%) [4]: 95% and 88% and 87% | Population Fragmented Nuclei (%) [4]: 15% and 21% and 13% | Population Healthy Nuclei (%) [4]: 5% and 3% and 4% and 2% | Population Hoechst High Intensity Objects (%) [4]: 0% and 1% | Population Membrane Permeable-Phenotype (%) [4]: 50% [middle of 4 runs] | Population Mitochondria Different-Phenotype (%) [4]: 0% | Population Mitotic Cells (%) [4]: 4% and 11% and 12% | Population Normal (%) [4]: 100% and 99% and 98% | Population Pyknosed Nuclei (%) [4]: 78% and 74% and 82% and 84% | Population Tubulin-Different-Phenotype (%) [4]: 50% [middle of 4 runs] | Population Apoptotic (%) [6]: 99% and 93% and 92% and 91% | Population Fragmented Nuclei (%) [6]: 27% and 28% and 20% and 22% | Population Healthy Nuclei (%) [6]: 3% and 4% and 7% and 6% | Population Hoechst High Intensity Objects (%) [6]: 0% | Population Membrane Permeable-Phenotype (%) [6]: 66% [middle of 4 runs] | Population Mitochondria Different-Phenotype (%) [6]: 0% and 20% | Population Mitotic Cells (%) [6]: 0% and 6% and 7% and 8% | Population Normal (%) [6]: 100% and 99% | Population Pyknosed Nuclei (%) [6]: 69% and 66% and 72% and 71% | Population Tubulin-Different-Phenotype (%) [6]: 50% and 55% and 45% and 60%

CN(C)CC#Cc1ccc2[nH]c3c(c2c1)-c1nc(N)ncc1CCC3
Population Apoptotic (%) [1]: 30% and 35% | Population Fragmented Nuclei (%) [1]: 32% and 18% | Population Healthy Nuclei (%) [1]: 49% and 55% | Population Hoechst High Intensity Objects (%) [1]: 0% | Population Membrane Permeable-Phenotype (%) [1]: 4% and 6% | Population Mitochondria Different-Phenotype (%) [1]: 2% and 0% | Population Mitotic Cells (%) [1]: 69% and 64% | Population Normal (%) [1]: 100% | Population Pyknosed Nuclei (%) [1]: 17% and 25% | Population Tubulin-Different-Phenotype (%) [1]: 23% and 28% | Total Cell Count [1]: 293 and 186 | Population Fragmented Nuclei (%) [2]: 25% and 22% | Population Healthy Nuclei (%) [2]: 49% and 62% | Population Hoechst High Intensity Objects (%) [2]: 0% | Population Membrane Permeable-Phenotype (%) [2]: 0% and 5% | Population Mitochondria Different-Phenotype (%) [2]: 2% and 1% | Population Mitotic Cells (%) [2]: 61% and 89% | Population Normal (%) [2]: 100% and 99% | Population Pyknosed Nuclei (%) [2]: 25% and 15% | Population Tubulin-Different-Phenotype (%) [2]: 26% and 31% | Total Cell Count [2]: 228 and 378 | Population Apoptotic (%) [3]: 48% and 47% | Population Fragmented Nuclei (%) [3]: 18% and 27% | Population Healthy Nuclei (%) [3]: 65% and 60% | Population Hoechst High Intensity Objects (%) [3]: 0% | Population Membrane Permeable-Phenotype (%) [3]: 7% and 1% | Population Mitochondria Different-Phenotype (%) [3]: 0% and 4% | Population Mitotic Cells (%) [3]: 51% and 52% | Population Normal (%) [3]: 100% and 99% | Population Pyknosed Nuclei (%) [3]: 16% and 11% | Population Tubulin-Different-Phenotype (%) [3]: 25% and 26% | Total Cell Count [3]: 221 and 287 | Population Apoptotic (%) [4]: 39% and 42% | Population Fragmented Nuclei (%) [4]: 19% and 16% | Population Healthy Nuclei (%) [4]: 62% and 56% | Population Hoechst High Intensity Objects (%) [4]: 4% and 1% | Population Membrane Permeable-Phenotype (%) [4]: 4% and 1% | Population Mitochondria Different-Phenotype (%) [4]: 4% and 3% | Population Mitotic Cells (%) [4]: 60% and 57% | Population Normal (%) [4]: 95% and 98% | Population Pyknosed Nuclei (%) [4]: 17% and 26% | Population Tubulin-Different-Phenotype (%) [4]: 52% and 43% | Total Cell Count [4]: 286 and 184 | Population Apoptotic (%) [5]: 70% and 47% | Population Fragmented Nuclei (%) [5]: 25% and 32% | Population Healthy Nuclei (%) [5]: 65% and 62% | Population Hoechst High Intensity Objects (%) [5]: 1% and 2% | Population Membrane Permeable-Phenotype (%) [5]: 3% | Population Mitochondria Different-Phenotype (%) [5]: 0% | Population Mitotic Cells (%) [5]: 29% and 52% | Population Normal (%) [5]: 98% and 97% | Population Pyknosed Nuclei (%) [5]: 9% and 5% | Population Tubulin-Different-Phenotype (%) [5]: 24% and 17% | Total Cell Count [5]: 266 and 347 | Population Apoptotic (%) [6]: 68% and 64% | Population Fragmented Nuclei (%) [6]: 13% and 6% | Population Healthy Nuclei (%) [6]: 67% and 77% | Population Hoechst High Intensity Objects (%) [6]: 0% and 5% | Population Membrane Permeable-Phenotype (%) [6]: 13% and 12% | Population Mitochondria Different-Phenotype (%) [6]: 1% and 5% | Population Mitotic Cells (%) [6]: 31% and 35% | Population Normal (%) [6]: 100% and 94% | Population Pyknosed Nuclei (%) [6]: 18% and 16% | Population Tubulin-Different-Phenotype (%) [6]: 52% and 63% | Total Cell Count [6]: 153 and 185
